Experimental data taken from paper PMC2695661 (The Journal of Endocrinology, 2009).
“Also recorded” adds a separate entry of the source. Square brackets hold non-standard residues; d marks the D form. Peptide text beside a SMILES is read from it. pGlu = O=C1CC[C@@H](C(=O)O)N1

Legend:
[1] = molecular target: T1, cGnRH-R-I (Gallus gallus, UniProt Q9DDC9); test: Inositol phosphate assay, cGnRH-R-I transfected COS-7 cells; assay type: cell-based, chicken
T1 sequence (Q9DDC9 1-375): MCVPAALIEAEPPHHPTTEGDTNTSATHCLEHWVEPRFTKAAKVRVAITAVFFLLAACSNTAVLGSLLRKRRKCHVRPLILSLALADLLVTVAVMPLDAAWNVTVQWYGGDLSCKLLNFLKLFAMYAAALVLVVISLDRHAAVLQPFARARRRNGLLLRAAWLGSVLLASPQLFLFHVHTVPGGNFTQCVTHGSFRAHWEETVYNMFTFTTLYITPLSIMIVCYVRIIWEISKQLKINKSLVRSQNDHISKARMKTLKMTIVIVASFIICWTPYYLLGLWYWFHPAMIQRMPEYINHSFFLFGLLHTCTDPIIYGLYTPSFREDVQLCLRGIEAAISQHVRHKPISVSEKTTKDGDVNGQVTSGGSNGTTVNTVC
In short: (§1)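 COS-7 cells were electroporated with a chicken type I or type III GnRH receptor expression construct and grown in DMEM with 10% FCS, 4 mM L-glutamine and penicillin/streptomycin at 37 °C, 5% CO2. After 24 h, cells were labelled 24 h with [3H]-myo-inositol in inositol-free DMEM. They were then washed in 25 mM HEPES-DMEM with 10 mM LiCl and stimulated 1 h at 37 °C with analogue. Antagonist mode included 1 nM GnRH-II. Reactions were stopped with 10 mM formic acid. Total inositol phosphates were eluted from Dowex with 1 M ammonium formate/0.1 M formic acid. Assays were run in triplicate and fitted by non-linear regression.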

[2] = molecular target: T2, cGnRH-R-III (Gallus gallus, UniProt Q5EFE0); test: Inositol phosphate assay, cGnRH-R-III transfected COS-7 cells; assay type: cell-based, chicken
T2 sequence (Q5EFE0 1-419): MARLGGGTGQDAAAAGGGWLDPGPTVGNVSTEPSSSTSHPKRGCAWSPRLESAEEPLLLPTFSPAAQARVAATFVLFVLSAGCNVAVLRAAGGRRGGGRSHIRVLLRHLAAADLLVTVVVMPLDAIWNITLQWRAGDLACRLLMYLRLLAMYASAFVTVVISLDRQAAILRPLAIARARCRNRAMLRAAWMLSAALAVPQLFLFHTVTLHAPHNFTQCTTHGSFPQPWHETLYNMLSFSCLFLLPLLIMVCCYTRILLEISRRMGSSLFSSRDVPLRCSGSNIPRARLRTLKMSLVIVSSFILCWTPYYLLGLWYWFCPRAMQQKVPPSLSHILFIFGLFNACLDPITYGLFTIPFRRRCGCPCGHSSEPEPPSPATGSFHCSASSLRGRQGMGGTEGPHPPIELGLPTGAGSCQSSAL
In short: as §1

[3] = molecular target: T1, cGnRH-R-I; test: Whole cell radioligand binding assay, cGnRH-R-I transfected COS-7 cells; set-up: species or system chicken
[4] = molecular target: T2, cGnRH-R-III; test: Whole cell radioligand binding assay, cGnRH-R-III transfected COS-7 cells; set-up: species or system chicken

EC50 [1]	EC50 [2]	fold higher affinity for GnRH-II than for cGnRH-I [3]	fold higher affinity for GnRH-II than for sGnRH-III [3]	fold higher affinity for GnRH-II than for cGnRH-I [4]	fold higher affinity for GnRH-II than for sGnRH-III [4]	inositol phosphate accumulation, GnRH-II relative to cGnRH-I ([2]; cGnRH-R-III transfected cells)	Compound	inositol phosphate production potency, GnRH-II relative to cGnRH-I ([1]; cGnRH-R-I)
10.3 nM	21 nM	–	–	–	–	–	CC(C)C[C@H](NC(=O)[C@H](Cc1c[nH]c2ccccc12)NC(=O)CNC(=O)[C@H](Cc1ccc(O)cc1)NC(=O)[C@H](CO)NC(=O)[C@H](Cc1c[nH]c2ccccc12)NC(=O)[C@H](Cc1c[nH]cn1)NC(=O)[C@@H]1CCC(=O)N1)C(=O)N1CCC[C@H]1C(=O)NCC(N)=O [sGnRH-III] ([pGlu]HWSYGWLPG-NH2)	–
–	–	21 fold	16 fold	35 fold	16 fold	six times more effective	GnRH-II ([pGlu]HWSHGWYPG-NH2; ends and bridges not checked; UniProt O43555 24-33, looked up)	four times more potent; also recorded: four times more potently
